The structures appear in SMILES notation.

The nature of this data set: Toxicity liver stage against HepG2, at 10uM. It counts as cell-based. On the set-up: test concentration 10 uM, cell line HepG2-A16-CD81EGFP. To be noted: human, HepG2-A16-CD81EGFP cells; read-out: INHIBITION
In a few lines: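 Uninfected HepG2-A16-CD81EGFP cells, 3 × 10^3 per well, 1536-well, plated on prespotted compound at 10 μM final, parasite-free screening media added to match infected plates; puromycin 10 μM positive, DMSO 0.5% negative; run in parallel with 48 h PbLuc assay at 37 °C, 5% CO2; viability by CellTiter-Glo luminescence, normalized to controls.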
For `CCOC(=O)CCn1cnc2onc(-c3cc(OC)ccc3Cl)c2c1=O`, the cytotoxicity at 10 µM is -19%.

Take `COCc1cc(CC2(NC3CCN(C)CC3)COC2)no1`: the cytotoxicity at 10 µM is -4.12%.

For the compound `O=C1N(Cc2ccccn2)C[C@H]2CN(C3CCC3)CCN12`, the cytotoxicity at 10 µM was -4.81%.

For `CC(C)Cc1cc(CC2(NCc3ccco3)COC2)no1`, the cytotoxicity at 10 µM is 6.25%.

`CN(C)C(=O)c1cc(-c2ccncc2)[nH]n1`: the cytotoxicity at 10 µM amounted to 0.676%.

For `CCOC(=O)N1[C@@H](c2ccco2)[C@@H](C(=O)O)C[C@]12CCCCNC2=O`, the cytotoxicity at 10 µM is -2.98%.

Take `O=C1CN(C(=O)c2ccc(Cl)cc2)CC(O)CN1Cc1cccs1` (stereo not drawn): the cytotoxicity at 10 µM amounted to 0.331%.

As for `COCCNC(=O)Cn1cc(OCc2ccccc2)c(=O)cc1CO`, the cytotoxicity at 10 µM is -7.44%.

Regarding `O=C1CC(c2ccc(C(=O)O)cc2)c2cnn(Cc3ccco3)c2N1` (stereo not drawn), the cytotoxicity at 10 µM is -0.869%.

With `Cn1cccc1C(O)CNC(=O)COc1ccc(Cl)cc1Cl` (stereo not drawn), the cytotoxicity at 10 µM was -1.23%.

Regarding `COc1ccc(-n2nnc(C(N)=O)n2)cc1`, the cytotoxicity at 10 µM was found to be 8.13%.

Regarding `COc1ccccc1C(O)Cn1cc(C(=O)NCC2CC2)nn1` (stereo not drawn), the cytotoxicity at 10 µM is -2.62%.

Consider `CC(C)NC(=O)N1CCC2(CC1)NC(=O)[C@H]1CN(C(=O)N(C)C)C[C@H]12`, for which the cytotoxicity at 10 µM is -1.66%.

Take `Cc1nc(CN2C(=O)C[C@@H]3[C@@H]2CCN3Cc2cnn(C)c2)cs1`: the cytotoxicity at 10 µM turned out to be 2.44%.

Regarding `Cc1ccc(N2CC[C@@H]3CN(Cc4c[nH]cn4)C[C@@H]3C2)nn1`, the cytotoxicity at 10 µM was found to be 7.43%.

As for `Cc1noc(C2CCC3(CCN(C(=O)c4ccnnc4)CC3)O2)n1` (stereo not drawn), the cytotoxicity at 10 µM amounted to 6.69%.

On to `COCc1ncn2c1CN(C(=O)Nc1cccc(OC)c1)CC2`, for which the cytotoxicity at 10 µM was 12.7%.

Take `O=C(c1ccco1)N1CCOCC2(C1)CN(c1ccoc1)C(=O)CO2` (stereo not drawn): the cytotoxicity at 10 µM is -6.04%.

`COCCN1CCO[C@H]2[C@H](OCc3cccc(C)n3)CC[C@@H]21`: the cytotoxicity at 10 µM is -1.01%.

With `CC(C)c1noc(-c2ccnc(-n3cnc(C(=O)O)c3)c2)n1`, the cytotoxicity at 10 µM came to 0.715%.

For the compound `Cc1ccc(-n2c(O)cc(C)c(C#N)c2=O)c(C)c1`, the cytotoxicity at 10 µM was 7.75%.

As for `COCCNC(=O)CCc1c(C)nn(-c2nc(C)c(C)c(=O)[nH]2)c1C`, the cytotoxicity at 10 µM worked out at 11.1%.

For the compound `CN(C)S(=O)(=O)N1CCC(Oc2ccccn2)CC1`, the cytotoxicity at 10 µM is 13.6%.

Consider `Cn1cccc1C(=O)N1CCN(CC2CC2)c2ncccc2C1`, for which the cytotoxicity at 10 µM is -21.9%.

`CN(C)C(=O)COCc1cncc2c1CCN(Cc1nccn1C)C2`: the cytotoxicity at 10 µM was -7.61%.

As for `Cc1ccc2cnn(CCC(=O)Nc3c(C)nn(C)c3C)c2c1`, the cytotoxicity at 10 µM is -13.4%.

In the case of `CNc1cc(CCNS(=O)(=O)c2ccccc2)nc(-c2ccccn2)n1`, the cytotoxicity at 10 µM turned out to be 5.13%.

Consider `O=C(CCN1CCc2ccccc21)N1C[C@@H](O)[C@H](N2CCOCC2)C1`, for which the cytotoxicity at 10 µM was determined as 1.23%.

Take `Cc1c[nH]c(C2COCCN2S(=O)(=O)c2cn[nH]c2)n1` (stereo not drawn): the cytotoxicity at 10 µM was -22.8%.

Take `CS(=O)(=O)NC[C@]1(O)CCN(C(=O)Cc2cccs2)C[C@H]1O`: the cytotoxicity at 10 µM is -17.9%.

Regarding `Cc1cc(C)nc(C2CCN(C(=O)c3c(C)noc3C)C2)n1` (stereo not drawn), the cytotoxicity at 10 µM is -4.34%.

Take `Cc1cc(N(C)C)nc(C2(C)CCCN2C(=O)c2cncnc2C)n1` (stereo not drawn): the cytotoxicity at 10 µM was -11.3%.

In the case of `CN(C)c1nc2ncc(Cl)cc2cc1C#N`, the cytotoxicity at 10 µM turned out to be 9.54%.

In the case of `CS(=O)(=O)CCN1CCN(c2ccc(Cl)cn2)CC1`, the cytotoxicity at 10 µM came to 4.13%.

For `Cc1cccc2nc(CN3CCCC(Cn4ccnn4)C3)cc(=O)n12` (stereo not drawn), the cytotoxicity at 10 µM was determined as 3.23%.

Regarding `Cc1nn(C)c2ncc(NC(=O)N3CCCCCC3)cc12`, the cytotoxicity at 10 µM came to 4.87%.

For `O=C(c1cc2c(s1)CCC2)N1CCN(c2cnccn2)CC1`, the cytotoxicity at 10 µM was found to be 1.5%.

For the compound `O=C(C1COCCO1)N1CCN(CC(F)(F)F)c2ccccc21` (stereo not drawn), the cytotoxicity at 10 µM turned out to be 7.36%.

On to `CCC(C)(C)NC(=O)c1ccc(NC(=O)NCc2cc(C)on2)cc1`, for which the cytotoxicity at 10 µM is -1.84%.

On to `CCS(=O)(=O)NCC(=O)NC(c1cc(C)sc1C)C(C)C` (stereo not drawn), for which the cytotoxicity at 10 µM came to 3.77%.

On to `O=C(CN1CCS(=O)(=O)CC1)NC1CCCCc2ccccc21` (stereo not drawn), for which the cytotoxicity at 10 µM worked out at 7.28%.

On to `CC(=O)NCCNC(=O)c1cc(Br)c2c(c1)OCCO2`, for which the cytotoxicity at 10 µM was -1.54%.

As to `NC(=O)C1CCCN1Cc1cccc(NC(=O)c2cccs2)c1` (stereo not drawn), the cytotoxicity at 10 µM is -12.7%.

For the compound `CCN(CC)CCNC(=O)c1cnc(-c2ccccc2)nc1`, the cytotoxicity at 10 µM amounted to 12.4%.

`CN(Cc1ccc(N2CCOCC2)cc1)Cc1noc(C(C)(C)C)n1`: the cytotoxicity at 10 µM turned out to be 14%.

Consider `Cc1c(C(C)NC(=O)C2CCCC2)cnn1C` (stereo not drawn), for which the cytotoxicity at 10 µM is -10.9%.

Take `COc1ccc(CC(=O)NC2(C#N)CCOCC2)c(Cl)c1`: the cytotoxicity at 10 µM is -6.48%.

Turning to `COc1ccc(CNC(=O)c2ccc(Cl)cc2F)cc1C(=O)O`, the cytotoxicity at 10 µM is -1.62%.

For `O=C(CN1CCCC1Cn1cncn1)Nc1nncs1` (stereo not drawn), the cytotoxicity at 10 µM stood at 5.05%.

With `Cc1cc(C)n(CC2CN(Cc3cccc(C#N)c3)CCO2)n1` (stereo not drawn), the cytotoxicity at 10 µM is -3.46%.

For `CCc1nnc2n1CC(CNCc1nc(C)c(C)o1)CC2` (stereo not drawn), the cytotoxicity at 10 µM is -16%.

On to `CCOc1ncccc1CNS(=O)(=O)N1CCOCC1`, for which the cytotoxicity at 10 µM was -10.2%.

On to `Cc1ccc(C(=O)NCC2COCCO2)c(=O)[nH]1` (stereo not drawn), for which the cytotoxicity at 10 µM is 10.9%.

For the compound `CCC1CN(CC(=O)NC(C)C)CCO1` (stereo not drawn), the cytotoxicity at 10 µM came out at 2.16%.

Take `CNC(=O)c1ccc(NC(=O)NC(C)c2cc(C)oc2C)c(C)c1` (stereo not drawn): the cytotoxicity at 10 µM is -10.6%.

`CS(=O)(=O)N1CCOC2(CCCC2)C1`: the cytotoxicity at 10 µM is -4.7%.

As to `Cc1cc(C#N)ccc1S(=O)(=O)NCc1cnc(N(C)C)n1C`, the cytotoxicity at 10 µM is -2.64%.

For `Cc1nc(CNC(=O)CCN2CCN(c3ccccn3)CC2)oc1C`, the cytotoxicity at 10 µM was -4.97%.

On to `COCC(O)CN(C)c1ccnc2cc(F)ccc12` (stereo not drawn), for which the cytotoxicity at 10 µM is -2.63%.

As for `CC(O)CN1CCC(CN(C)CC(=O)NC2CCOCC2)CC1` (stereo not drawn), the cytotoxicity at 10 µM is -3.33%.

Turning to `CC(=O)NCCCNCc1cc(F)ccc1Br`, the cytotoxicity at 10 µM was -0.595%.

As to `O=C(NCc1cc[nH]n1)NCC(c1ccccc1Cl)N1CCCC1` (stereo not drawn), the cytotoxicity at 10 µM was 14.7%.

Turning to `O=C(NCc1ccccc1CN1CCC(O)CC1)Nc1cccnc1`, the cytotoxicity at 10 µM was -8.8%.

Take `CC(C)COC(C)C(=O)N1CCN(S(C)(=O)=O)CC1` (stereo not drawn): the cytotoxicity at 10 µM is -5.38%.

Turning to `CCc1noc(C(C)N(C)CC(=O)Nc2c(C)cccc2C)n1` (stereo not drawn), the cytotoxicity at 10 µM worked out at 2.14%.

In the case of `CCc1nc(CN2CCCN(c3nc4ccccc4o3)CC2)no1`, the cytotoxicity at 10 µM is -22.5%.

As to `Cc1nc(NC(=O)CNC(=O)c2c(F)cccc2Cl)n[nH]1`, the cytotoxicity at 10 µM is -10.2%.

For `CCOc1ncccc1NC(=O)c1sccc1C`, the cytotoxicity at 10 µM was -16.1%.

For the compound `CCS(=O)(=O)N1CC[C@H]2O[C@H](c3nnc(C)o3)CC[C@H]21`, the cytotoxicity at 10 µM is -75.6%.

Regarding `CCc1nc(C)sc1C(=O)N1CCN(c2ncccc2C)CC1`, the cytotoxicity at 10 µM is 1.39%.

Consider `Cc1cc(N(C)Cc2c(C)noc2C)n2nc(C)c(C)c2n1`, for which the cytotoxicity at 10 µM amounted to 5.44%.

Turning to `Cc1cccc(CN(Cc2ccccc2)Cc2nccs2)n1`, the cytotoxicity at 10 µM amounted to 12.4%.

In the case of `CCc1[nH]c2c(CNC(=O)C3CCC(=O)NC3)cc(C)cc2c1C` (stereo not drawn), the cytotoxicity at 10 µM is -3.79%.

As for `Cc1ccc2occ(CN3CCN(c4ncccn4)CC3)c(=O)c2c1`, the cytotoxicity at 10 µM was -2.46%.

For the compound `CCCN1CC2(CCN(C)CC2)CC1C(=O)NCCn1cc(C)cn1` (stereo not drawn), the cytotoxicity at 10 µM is -22.9%.

For the compound `CN(C(=O)CCc1ccncc1)C1CCCN(CCc2ccccc2)C1` (stereo not drawn), the cytotoxicity at 10 µM was -13.5%.

As to `O=C(c1cccc(-c2ccc(F)cc2)c1)N1CCC2(CC1)[C@H](O)C[C@@H]2O`, the cytotoxicity at 10 µM came to 2.37%.

`O=C(O)c1cc(-c2ccncc2)cc(S(=O)(=O)N2CCCCCC2)c1`: the cytotoxicity at 10 µM worked out at 2.05%.

In the case of `Cc1oc(C)c(C(=O)NCc2cccnc2)c1C`, the cytotoxicity at 10 µM is 5.19%.

Consider `Cc1nc(C2CCCN2C(=O)CCCn2cncn2)no1` (stereo not drawn), for which the cytotoxicity at 10 µM was found to be 6.62%.

For `CN(C(=O)c1ccc(-n2ncc(C#N)c2N)cc1)C1CCCC1`, the cytotoxicity at 10 µM was -5.1%.

For the compound `CN(Cc1ccccn1)CC1CCCN1c1cccnn1` (stereo not drawn), the cytotoxicity at 10 µM was found to be 2.43%.

In the case of `COc1ccc(CC(=O)N2CCCCC2Cn2cccn2)cc1` (stereo not drawn), the cytotoxicity at 10 µM is -11.3%.

With `CCn1cnnc1CNC(=O)N1CCCCCC1`, the cytotoxicity at 10 µM was -7.36%.

Turning to `COCc1nc(CN2CCOC(CN(C)c3cccnn3)C2)cs1` (stereo not drawn), the cytotoxicity at 10 µM was found to be 1.55%.

On to `CC(=O)Nc1nc(C(=O)NC(C)c2cccnc2)cs1` (stereo not drawn), for which the cytotoxicity at 10 µM was -4.21%.

On to `CC(C)c1noc(C(C)N2CCN(Cc3cccc(C#N)c3)CC2)n1` (stereo not drawn), for which the cytotoxicity at 10 µM was -14.3%.

Regarding `COc1ncccc1C(=O)N1CCN(C(=O)Cc2ccccn2)CC1`, the cytotoxicity at 10 µM was 0.722%.

For the compound `COc1c(CNCc2ccnc(N3CCCC3)c2)c(C)nn1C`, the cytotoxicity at 10 µM amounted to 4.31%.

Turning to `O=C(Cn1cccn1)NCC1(c2ccccc2)CC1`, the cytotoxicity at 10 µM was 3.13%.

For `O=C(Nc1cc(F)ccc1OCC1CCCO1)c1ccc(O)nc1` (stereo not drawn), the cytotoxicity at 10 µM is -2.91%.

In the case of `Cn1ccc(C(=O)N2CCCC(n3cncn3)C2)cc1=O` (stereo not drawn), the cytotoxicity at 10 µM was -2.43%.

As for `Cn1cccc1C(=O)N1CCC2(CC1)COC(COc1ccccn1)C2` (stereo not drawn), the cytotoxicity at 10 µM was determined as 1.48%.

For `c1cnc(N2CCOC3(COCCN(Cc4cc[nH]n4)C3)C2)nc1` (stereo not drawn), the cytotoxicity at 10 µM was determined as 11.8%.

Regarding `CC1c2ncc(Cn3cncn3)n2CCN1CC1CCOCC1` (stereo not drawn), the cytotoxicity at 10 µM stood at 2.84%.

Take `O=C1[C@@H]2CCN(C3CCOCC3)C[C@@H]2OCCN1Cc1cccnc1`: the cytotoxicity at 10 µM is -80%.

On to `Cc1nc(Cn2c3c(ccc2=O)CCN(CC2CC2)CC3)cs1`, for which the cytotoxicity at 10 µM amounted to 1.63%.

As to `c1cncc(CN2CC[C@@H]3[C@@H]2CCN3Cc2ccc3c(c2)OCO3)c1`, the cytotoxicity at 10 µM was -3.04%.

These data come from ChEMBL document CHEMBL4513216, “Probing the Open Global Health Chemical Diversity Library for Multistage-Active Starting Points for Next-Generation Antimalarials” (ACS Infect Dis, 2020).
